The values that follow come from ChEMBL document CHEMBL1687716, “Pharmacokinetics of L-arginine in adults with moderately severe malaria” (Antimicrob Agents Chemother, 2008).

The subject of series [1] is Homo sapiens. Put plainly: Toxicity in patient with severe malaria assessed as decrease of systolic blood pressure at 3 to 6 g, iv for 30 mins via infusion pump. The settings on record: in vivo, 0.5 h. The class given is organism-based, Artery. In short, it runs like this: (§1)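 In adults with malaria on IV quinine, 10 per dose, systolic and diastolic blood pressure were recorded at baseline and immediately at the end of a 30-min IV L-arginine infusion (in saline, 10% or less). They were followed afterward to check return to baseline. Mean change was given with 95% CI and P value.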

Series [2] relates to Homo sapiens. The series can be described thus: Toxicity in patient with severe malaria assessed as effect on pulse rate at 3 to 12 g, iv for 30 mins via infusion pump measured during drug infusion. In kind it is organism-based. The settings on record: in vivo, 0.5 h.
The subject of series [3] is Homo sapiens. The series can be described thus: Toxicity in patient with severe malaria assessed as effect on respiratory rate at 3 to 12 g, iv for 30 mins via infusion pump measured after drug infusion. In kind it is organism-based. The following applies: in vivo, 0.5 h.
A short description of series [4]: Primary phase half life in patient with severe malaria administered as iv for 30 mins via infusion pump. In kind it is ADME, organism-based. The following applies: human, in vivo, read-out: alphat1/2. In short, it runs like this: (§2)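 Half-lives came from a population model fitted in NONMEM (FOCE with interaction) to plasma HPLC levels from infused patients and from patients not given L-arginine. The model was two-compartment linear with first-order elimination and combined proportional and additive residual error. Baseline and natural recovery were fitted by a second-order polynomial. CV% was estimated by simulation assuming a log-normal distribution.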

Series [5] deals with Homo sapiens. The series can be described thus: Toxicity in patient with severe malaria assessed as decrease of diastolic blood pressure at 3 to 6 g, iv for 30 mins via infusion pump. The class given is organism-based, Artery. The following applies: in vivo, 0.5 h. In short, it runs like this:
as §1

Series [6] can be described thus: Terminal half life in patient with severe malaria administered as iv for 30 mins via infusion pump. In kind it is ADME, organism-based. The following applies: human, in vivo, read-out: beta t1/2 (converted). In short, it runs like this: as §2
The test system of series [7] is Homo sapiens. Put plainly: Toxicity in patient with severe malaria assessed as pain at drug infusion site at 3 to 12 g, iv for 30 mins via infusion pump. In kind it is organism-based. The following applies: in vivo, 0.5 h.
Series [8] relates to Homo sapiens. Put plainly: Toxicity in patient with severe malaria assessed as decrease of systolic blood pressure at 12 g, iv for 30 mins via infusion pump. The class given is organism-based, Artery. The following applies: in vivo, 0.5 h. In short, it runs like this:
as §1

The test system of series [9] is Homo sapiens. Put plainly: Toxicity in patient with severe malaria assessed as inflammation at 3 to 12 g, iv for 30 mins via infusion pump. In kind it is organism-based. The settings on record: in vivo, 0.5 h.
Series [10] has as its system Homo sapiens. The series can be described thus: Toxicity in patient with severe malaria assessed as decrease of diastolic blood pressure at 12 g, iv for 30 mins via infusion pump. The settings on record: in vivo, 0.5 h. The class given is organism-based, Artery. Put shortly:
as §1

Series [11] can be described thus: Plasma concentration in patient with severe malaria at 6 g, iv for 30 mins via infusion pump. In kind it is ADME, organism-based. The settings on record: human. Put shortly:
(§3)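 Adults with moderately severe malaria, all on IV quinine, were placed in groups of 10 per dose. L-arginine was diluted in normal saline to 10% or less and given IV through an antecubital cannula over 30 min. Plasma was taken at 8–11 time points up to 24 h, separated within 30 min and stored at −70°C. Samples were ethanol-deproteinized with norleucine as internal standard, AccQFluor-derivatized and measured by HPLC. Peak was taken after the end of infusion.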

Series [12] relates to Homo sapiens. Put plainly: Toxicity in patient with severe malaria assessed as effect on respiratory rate at 3 to 12 g, iv for 30 mins via infusion pump measured during drug infusion. The class given is organism-based. The following applies: in vivo, 0.5 h.
Series [13] concerns Homo sapiens. The series can be described thus: Toxicity in patient with severe malaria assessed as effect on pulse rate at 3 to 12 g, iv for 30 mins via infusion pump measured after drug infusion. In kind it is organism-based. The following applies: in vivo, 0.5 h.
The nature of series [14]: Plasma concentration in patient with severe malaria at 12 g, iv for 30 mins via infusion pump. In kind it is ADME, organism-based. The following applies: human. In short, it runs like this: as §3
A short description of series [15]: Plasma concentration in patient with severe malaria at 3 g, iv for 30 mins via infusion pump. In kind it is ADME, organism-based. The following applies: human. Put shortly: as §3

On to `N=C(N)NCCC[C@H](N)C(=O)O` [ARGININE], for which the Activity result in the series on Homo sapiens [1] is “Non-toxic”; in the series on Homo sapiens [2], “Non-toxic”; in the series with Homo sapiens [3], “Non-toxic”; in the series on Homo sapiens [5], “Non-toxic”; with Homo sapiens [7] it was “Non-toxic”; in the series with Homo sapiens [8], 5 mmHg. For the same molecule, the Activity result was “Non-toxic” in the series with Homo sapiens [9], 5 mmHg in the series with Homo sapiens [10], “Non-toxic” in the series with Homo sapiens [12] and “Non-toxic” in the series with Homo sapiens [13]. The half-life in series [4] is 0.25 h; in series [6], 3.75 h. Further, the concentration at 0.5 h in series [11] is 809 µM; in series [14], 1310 µM; in [15] it was 288 µM.
